Source: ChEMBL document CHEMBL1828627, “High-throughput-screening-based identification and structure-activity relationship characterization defined (S)-2-(1-aminoisobutyl)-1-(3-chlorobenzyl)benzimidazole as a highly antimycotic agent nontoxic to cell lines” (J Med Chem, 2011)
pIC50: −log10 of the molar value. In brackets after ≈: the same amount, converted by molar mass. Activity calls are given as the source filed them.

Experiments:
[1] = Selectivity index of CC50 for human HeLa cells to IC50 for Candida albicans SC5314 infected in HeLa cells
In short: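 Selectivity index calculated as CC50/IC50. CC50 is the half-maximal cytotoxic concentration in HeLa cells; IC50 is the half-maximal antimycotic concentration in the C. albicans–infected HeLa assay. Both come from 5-day fluorescein diacetate viability readouts.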

[2] = Cytotoxicity against human HeLa cells assessed as cell viability after 5 days by fluorescein diacetate assay; type: cell-based
Candida albicans [3] = test: Antifungal activity against Candida albicans SC5314 infected in HeLa cells after 5 days by fluorescein diacetate assay; type: functional, organism-based; conditions: for pIC50: Candida albicans, SC5314, HeLa, 120 h, read-out: IC50; for IC50: hela
In short: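 HeLa cells co-incubated with C. albicans and compound for 5 days. Dose–response from resynthesized compounds. Host-cell viability checked microscopically at 18 h, then quantified at day 5 by fluorescein diacetate conversion to a fluorophore by live cells. Wells also inspected visually for yeast growth. Controls: untreated uninfected HeLa (~100%) and untreated infected HeLa (~0%). IC50 derived from infected cells; CC50 as half-maximal cytotoxic concentration.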

Candida albicans [4] = test: Antifungal activity against Candida albicans SC5314 infected in HeLa cells at 20 uM after 5 days by fluorescein diacetate assay; type: functional, organism-based
In short: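 Primary HTS: HeLa cells co-incubated with C. albicans plus a single compound at ~20 μM for 5 days. Viability checked microscopically at 18 h and quantified at day 5 by fluorescein diacetate fluorescence. Wells also scanned visually for yeast growth. Hit criterion: >40% signal relative to the uninfected untreated HeLa (~100%) and infected untreated HeLa (~0%) controls.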

Candida albicans [5] = test: Antifungal activity against Candida albicans DSMZ 11949 by broth dilution method; type: functional
In short: (§1)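 MICs by broth microdilution following CLSI M27-A3 for yeasts, with fluconazole as the reference antifungal. Panel covered type strains and clinical isolates of Candida spp. (21 strains). Reference control strains: C. albicans DSMZ 11949, C. glabrata ATCC 90030, C. parapsilosis 22019 and 90018, Issatchenkia orientalis ATCC 6258. MIC in μg/mL; averages given as geometric means.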

Nakaseomyces glabratus [6] = test: Antifungal activity against Candida glabrata ATCC 90030 by broth dilution method; type: functional; in short: as §1
Candida parapsilosis [7] = test: Antifungal activity against Candida parapsilosis 22019 by broth dilution method; type: functional; conditions: Lodderomyces parapsilosis; in short: as §1
Candida parapsilosis [8] = test: Antifungal activity against Candida parapsilosis 90018 by broth dilution method; type: functional; conditions: Lodderomyces parapsilosis; in short: as §1
Pichia kudriavzevii = test: Antifungal activity against Issatchenkia orientalis ATCC 6258 by broth dilution method; type: functional; in short: as §1
Nakaseomyces glabratus [9] = test: Antifungal activity against Candida glabrata AN 8626 by broth dilution method; type: functional; in short: as §1
Nakaseomyces glabratus [10] = test: Antifungal activity against Candida glabrata CG 7 by broth dilution method; type: functional; in short: as §1
Candida albicans [11] = test: Antifungal activity against Candida albicans CA20 by broth dilution method; type: functional; in short: as §1
Candida albicans [12] = test: Antifungal activity against Candida albicans CA21 by broth dilution method; type: functional; in short: as §1
Candida albicans [13] = test: Antifungal activity against Candida albicans MY 2902/2008 by broth dilution method; type: functional; in short: as §1
Candida albicans [14] = test: Antifungal activity against Candida albicans SCS 71865 L by broth dilution method; type: functional; in short: as §1
Candida albicans [15] = test: Antifungal activity against Candida albicans Jg 32570 by broth dilution method; type: functional; in short: as §1
Candida albicans [16] = test: Antifungal activity against Candida albicans AM2001/2007 by broth dilution method; type: functional; in short: as §1
Candida albicans [17] = test: Antifungal activity against Candida albicans AN 1699 by broth dilution method; type: functional; in short: as §1
Candida albicans [18] = test: Antifungal activity against Candida albicans AN 1994 by broth dilution method; type: functional; in short: as §1
Candida tropicalis = test: Antifungal activity against Candida tropicalis AN 1946 by broth dilution method; type: functional; in short: as §1
Candida albicans [19] = test: Antifungal activity against Candida albicans AN 562 by broth dilution method; type: functional; in short: as §1
Candida albicans [20] = test: Antifungal activity against Candida albicans VB 1723 by broth dilution method; type: functional; in short: as §1
Candida albicans [21] = test: Antifungal activity against Candida albicans AN 3156 by broth dilution method; type: functional; in short: as §1
Candida parapsilosis [22] = test: Antifungal activity against Candida parapsilosis AN 5485 by broth dilution method; type: functional; conditions: Lodderomyces parapsilosis; in short: as §1
Candida parapsilosis [23] = test: Antifungal activity against Candida parapsilosis AV 7675 by broth dilution method; type: functional; conditions: Lodderomyces parapsilosis; in short: as §1

Row | Compound | Ratio CC50/IC50 [1] | CC50 at 120 h [2] [µM] | pIC50 (Candida albicans [3]) | inhibition (Candida albicans [4]) | MIC (Candida albicans [5]) [µg/mL] | MIC (Nakaseomyces glabratus [6]) [µg/mL] | MIC (Candida parapsilosis [7]) [µg/mL] | MIC (Candida parapsilosis [8]) [µg/mL] | MIC (Pichia kudriavzevii) [µg/mL] | MIC (Nakaseomyces glabratus [9]) [µg/mL] | MIC (Nakaseomyces glabratus [10]) [µg/mL] | MIC (Candida albicans [11]) [µg/mL] | MIC (Candida albicans [12]) [µg/mL] | MIC (Candida albicans [13]) [µg/mL] | MIC (Candida albicans [14]) [µg/mL] | MIC (Candida albicans [15]) [µg/mL] | MIC (Candida albicans [16]) [µg/mL] | MIC (Candida albicans [17]) [µg/mL] | MIC (Candida albicans [18]) [µg/mL] | MIC (Candida tropicalis) [µg/mL] | other results
1 | CCC[C@H](N)c1nc2ccccc2n1Cc1cccc(C)c1 | 15 | 30 | 5.70 | inactive |  |  |  |  |  |  |  |  |  |  |  |  |  |  |  |  | 
2 | Cc1cccc(Cn2c([C@@H](N)C(C)C)nc3ccccc32)c1 | 3.2 | 10.6 | 5.48 | inactive | 16 (≈ 54.5 µM) | 0.25 (≈ 0.852 µM) | 1 (≈ 3.41 µM) | 1 (≈ 3.41 µM) | 1 (≈ 3.41 µM) | 0.125 (≈ 0.426 µM) | 32 (≈ 109 µM) | 0.125 (≈ 0.426 µM) | 0.5 (≈ 1.7 µM) | 32 (≈ 109 µM) | 32 (≈ 109 µM) | 128 (≈ 436 µM) | 16 (≈ 54.5 µM) | 64 (≈ 218 µM) | 32 (≈ 109 µM) | 8 (≈ 27.3 µM) | MIC (Candida albicans [19]): 32 µg/mL (≈ 109 µM); MIC (Candida albicans [20]): 32 µg/mL (≈ 109 µM); MIC (Candida albicans [21]): 32 µg/mL (≈ 109 µM); MIC (Candida parapsilosis [22]): 2 µg/mL (≈ 6.82 µM); MIC (Candida parapsilosis [23]): 128 µg/mL (≈ 436 µM)
3 | Cc1cccc(Cn2c([C@H](C)N)nc3ccccc32)c1 |  |  |  | inactive | 8 (≈ 30.1 µM) | 64 (≈ 241 µM) | 128 (≈ 482 µM) | 128 (≈ 482 µM) | 128 (≈ 482 µM) | 64 (≈ 241 µM) | 64 (≈ 241 µM) | 1 (≈ 3.77 µM) | 64 (≈ 241 µM) | 32 (≈ 121 µM) | 128 (≈ 482 µM) | 128 (≈ 482 µM) | 64 (≈ 241 µM) | 128 (≈ 482 µM) | 128 (≈ 482 µM) | 128 (≈ 482 µM) | MIC (Candida albicans [19]): 128 µg/mL (≈ 482 µM); MIC (Candida albicans [20]): 128 µg/mL (≈ 482 µM); MIC (Candida albicans [21]): 128 µg/mL (≈ 482 µM); MIC (Candida parapsilosis [22]): 128 µg/mL (≈ 482 µM); MIC (Candida parapsilosis [23]): 128 µg/mL (≈ 482 µM)
4 | CCC[C@H](N)c1nc2ccccc2n1Cc1ccc(Cl)cc1 | 14 | 28 | 5.70 | inactive |  |  |  |  |  |  |  |  |  |  |  |  |  |  |  |  | 
5 | CC(C)[C@H](N)c1nc2ccccc2n1Cc1cccc(F)c1 | 9.4 | 20.6 | 5.66 | inactive | 16 (≈ 53.8 µM) | 8 (≈ 26.9 µM) | 16 (≈ 53.8 µM) | 16 (≈ 53.8 µM) | 16 (≈ 53.8 µM) | 16 (≈ 53.8 µM) | 64 (≈ 215 µM) | 0.125 (≈ 0.42 µM) | 0.125 (≈ 0.42 µM) | 16 (≈ 53.8 µM) | 16 (≈ 53.8 µM) | 128 (≈ 430 µM) | 4 (≈ 13.5 µM) | 16 (≈ 53.8 µM) | 2 (≈ 6.73 µM) | 32 (≈ 108 µM) | MIC (Candida albicans [19]): 16 µg/mL (≈ 53.8 µM); MIC (Candida albicans [20]): 4 µg/mL (≈ 13.5 µM); MIC (Candida albicans [21]): 16 µg/mL (≈ 53.8 µM); MIC (Candida parapsilosis [22]): 16 µg/mL (≈ 53.8 µM); MIC (Candida parapsilosis [23]): 128 µg/mL (≈ 430 µM)
6 | C[C@H](N)c1nc2ccccc2n1Cc1cccc(Cl)c1 | 2.5 | 19.3 | 5.11 | inactive | 4 (≈ 14 µM) | 8 (≈ 28 µM) | 4 (≈ 14 µM) | 4 (≈ 14 µM) | 4 (≈ 14 µM) | 4 (≈ 14 µM) | 8 (≈ 28 µM) | 0.125 (≈ 0.437 µM) | 0.125 (≈ 0.437 µM) | 0.5 (≈ 1.75 µM) | 8 (≈ 28 µM) | 128 (≈ 448 µM) | 8 (≈ 28 µM) | 16 (≈ 56 µM) | 16 (≈ 56 µM) | 8 (≈ 28 µM) | MIC (Candida albicans [19]): 16 µg/mL (≈ 56 µM); MIC (Candida albicans [20]): 1 µg/mL (≈ 3.5 µM); MIC (Candida albicans [21]): 16 µg/mL (≈ 56 µM); MIC (Candida parapsilosis [22]): 8 µg/mL (≈ 28 µM); MIC (Candida parapsilosis [23]): 128 µg/mL (≈ 448 µM)
7 | CC(C)C[C@H](N)c1nc2ccccc2n1Cc1ccc(Cl)cc1 | 9 | 36 | 5.40 | inactive |  |  |  |  |  |  |  |  |  |  |  |  |  |  |  |  | 
8 | OC(Cn1cncn1)(Cn1cncn1)c1ccc(F)cc1F [FLUCONAZOLE] |  |  |  |  | 2 (≈ 6.53 µM) | 0.125 (≈ 0.408 µM) | 1 (≈ 3.27 µM) | 0.25 (≈ 0.816 µM) | 0.25 (≈ 0.816 µM) | 4 (≈ 13.1 µM) | 4 (≈ 13.1 µM) | 0.125 (≈ 0.408 µM) | 0.125 (≈ 0.408 µM) | 0.5 (≈ 1.63 µM) | 0.125 (≈ 0.408 µM) | 128 (≈ 418 µM) | 0.5 (≈ 1.63 µM) | 8 (≈ 26.1 µM) | 128 (≈ 418 µM) | 128 (≈ 418 µM) | MIC (Candida albicans [19]): 1 µg/mL (≈ 3.27 µM); MIC (Candida albicans [20]): 0.5 µg/mL (≈ 1.63 µM); MIC (Candida albicans [21]): 8 µg/mL (≈ 26.1 µM); MIC (Candida parapsilosis [22]): 0.25 µg/mL (≈ 0.816 µM); MIC (Candida parapsilosis [23]): 2 µg/mL (≈ 6.53 µM)
9 | CC(=O)N[C@H](c1nc2ccccc2n1Cc1cccc(Cl)c1)C(C)C |  |  |  |  |  |  |  |  |  |  |  |  |  |  |  |  |  |  |  |  | IC50 (Candida albicans [3]): Not Active
10 | CC(C)[C@@H](N)c1nc2ccccc2n1Cc1cccc(Cl)c1 |  |  |  |  |  |  |  |  |  |  |  |  |  |  |  |  |  |  |  |  | IC50 (Candida albicans [3]): Not Active
